Screening results from PubChem.
A selection: hits, their analogues and other compounds. The true share with any hit is near 5.9%.
MT1-MMP txn act – activates MT1-MMP transcription. HT1080 MT1-MMP promoter luciferase reporter, luminescence, overnight; stronger effect = higher value. activation factor at 10 µM. 86,000 compounds, 0.16% hits. AID 750;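 active = activation factor of at least 2 for MT1-MMP transcription at 10 µM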
PTK2B oligo ant – antagonists of human Pyk2 oligomerization; z-score (the deposit names both 25 µM and 10 µM); Q14289; 99,000 compounds, 0.83% hits; AID 1347419; Q293 cells, Pyk2 FERM NanoBiT luminescence; stronger effect = lower value;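 active = Z-score of -3 or lower, scaled per plate to the spread of control and sample wells; inactive = z-score above -3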;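 note: negative z-score means lost luminescence so less FERM oligomerization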
HUVEC inhibit – human endothelial cell proliferation inhibition. 86,000 compounds, 1.1% hits. viability, % at 10 µM (by protocol). HUVEC proliferation, CellTiter-Glo luminescence, 72 h; stronger effect = lower value;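 active = viability at or below 30%; inactive = viability above 30%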;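 note: 100% = median luminescence of DMSO-only cell control wells on each plate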
Jurkat tox 60K – cytotoxic compounds reducing Jurkat cell viability | Jurkat E6.1 viability, ATP luminescence, 48 h | inhibition, % at 4 µM | 56,000 compounds, 1.2% hits;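 active = inhibition above the mean inhibition of all tested compounds plus 3 SD, cut at about 28% in these data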
Fibroblast inh – blocks proliferation of human lung fibroblasts; LL 47 human lung fibroblast viability, ATP luminescence; stronger effect = lower value; 85,000 compounds, 1.1% hits; viability, % at 10 µM;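 active = viability at or below 50% in the single dose screen; inactive = viability above 50%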;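 note: compound exposure lasted 72 h before the ATP readout; 100% = median luminescence of untreated cell-only wells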
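Times – overnight cell rest, 72 h compound treatment at 37 °C · Test system – human lung fibroblast line LL 47, low passage · Amount – 1,150 cells in each well · Controls – cell-only wells, no compound · Doses – 0.1% DMSO in all compound wells · Measured by – CellTiter-Glo luminescence · Buffer or medium – IMEM plus 15% FBS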
H69AR inhibit – growth inhibitors of human H69AR lung tumor cells; H69AR lung tumor viability, ATP luminescence, 72 h; stronger effect = lower value; viability, % at 10 µM; 85,000 compounds, 6% hits; AID 598;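 active = viability at or below 40%; inactive = viability above 40%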;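 note: multidrug resistant small cell line overexpressing MRP-1 efflux transporter; 100% = mean luminescence of untreated control wells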
* marks the source's active call; other numbers are inactive results; x = no result given.

SMILES | MT1-MMP txn act | PTK2B oligo ant | HUVEC inhibit | Jurkat tox 60K | Fibroblast inh | H69AR inhibit
N#CC1=C(N)NC(SCc2ccc(Br)cc2)=C(C#N)C12CCCCC2 | 1 | -2.3 | 57 | x | 87 | 59
CC(/C=C/c1ccc2c(c1)OCO2)=N\NC(=O)c1cccc([N+](=O)[O-])c1 | 1 | 0.74 | 31 | x | 28* | 7.3*
O=S1(=O)N=C2CCCN2C(c2ccc(F)cc2)N1 (centres undefined) | 1.1 | 0.29 | 103 | 2 | 102 | 101
N#C/C(=C\c1ccc(N2CCOCC2)o1)c1nc2ccccc2[nH]1 | x | 1.7 | 57 | x | 83 | 20*
Cc1cccc(N2CCN(C(=O)c3cc4c(=O)n(C)c5ccccc5c4n3C)CC2C)c1 (centres undefined) | 1.2 | x | 59 | 7 | 83 | 72
Cc1nn2c(-c3ccccc3)nnc2c2ccccc12 | 1.6 | -0.32 | 63 | -5 | 98 | 39*
O=C(Nc1ccc(N2CCCC2)cc1)C(Cl)c1ccccc1 (centres undefined) | 1.3 | -0.45 | 97 | x | 92 | 22*
CC(C)(C)CC(C)(C)c1ccc(O)c(CN2CCN(CCC#N)CC2)c1 | 1.1 | -0.35 | 97 | x | 94 | 5.8*
Cc1nnc(Sc2nc(Sc3nnc(C)s3)nc(N3CCN(C)CC3)n2)s1 | 0.1 | x | 69 | 101* | 6.1* | 0.6*
CC1=C(C(=O)N2CCCCC2)C(c2cccs2)NC(=O)N1 (centres undefined) | 1.1 | 0.27 | 102 | -6 | x | 92
COc1cc2[nH]c3c(Cl)ncnc3c2cc1OC | x | -0.28 | x | x | x | x
Cc1ccc(CNC(N)=S)cc1 | x | 0.8 | x | x | x | x
COc1nc(N(C)C)nc(N(OC)S(=O)(=O)c2ccccc2Cl)n1 | 1 | 0.47 | 96 | 4 | 90 | 83
Oc1ccc2c(c1)oc1cc(O)ccc12 | 1.4 | -0.58 | 57 | 22 | 76 | 5.2*
Cc1ccc(C2C(C(=O)c3cc4ccccc4o3)=C(O)C(=O)N2CCCN(C)C)cc1 (centres undefined) | 1.2 | x | 81 | x | 93 | 95
O=C(N/N=C/c1ccc2cccc(OCc3ccccc3)c2n1)c1ccc(Br)cc1 | x | -2.4 | x | x | x | x
CC(=O)Nc1cc(C(=O)N2CCN(C)CC2)ccc1Sc1ccc(C)cc1 | x | 1.4 | 109 | x | 103 | 99
Cc1ccc(S(=O)(=O)NCC(=O)NCc2ccncc2)cc1 | 1 | -0.99 | 95 | x | 98 | 89
CCOc1ccc2nc(NC(=O)C3CCN(c4cnccn4)CC3)sc2c1 | 1.1 | -0.09 | 91 | 2 | 99 | 34*
COC(=O)[C@@]1(Cc2ccc(OC)cc2)[C@H]2c3cc(C(=O)N(C)C)n(CCc4ccccn4)c3C[C@H]2CN1C(=O)c1ccccc1 | 1.1 | x | x | x | x | x
N/C(Cc1ccc(Cl)cc1)=N\OC(=O)c1ccc2ccccc2c1 | 1.2 | 0.37 | 5.6* | x | 83 | 3.2*
O=c1[nH]c(NCc2ccco2)nnc1Cc1ccccc1Cl | x | 1.6 | 48 | x | 77 | 30*
O=C(CCN1CCc2ccccc2C(c2ccccc2)C1)c1ccc2c(c1)OCCO2 (centres undefined) | 1.2 | 1.4 | 86 | x | 91 | 1.6*
Cc1ccc2cc3cc(C(=O)N(CC(=O)NC4CCCC4)c4cccc(C)c4C)sc3nc2c1 | x | -1.7 | x | x | x | x
CC(=O)n1nc(-c2ccc(Cl)cc2)nc1NCc1ccco1 | 1.2 | -0.64 | 57 | x | 74 | 33*
SMILES | MT1-MMP txn act | PTK2B oligo ant | HUVEC inhibit | Jurkat tox 60K | Fibroblast inh | H69AR inhibit
COc1ccc(C)cc1NC(=O)C1CCCN(S(=O)(=O)c2c(C)noc2/C=C/N(C)C)C1 (centres undefined) | 1.3 | x | 85 | 4 | 99 | 98
COc1ccc(C2=NN(C(C#N)c3ccc(OC)cc3)C(c3ccccc3)C2)cc1 (centres undefined) | x | -0.08 | x | x | x | x
COc1ccc(OCc2nnc3n2N=C(c2ccc(OC)cc2)CS3)cc1 | 1.2 | x | 74 | 4 | 84 | 30*
CC(C)C(=O)Nc1ccnc(-c2cccnc2)n1 | x | 0.92 | x | x | x | x
COc1ccc(-c2nc(N)ncc2Oc2ccccc2Br)c(O)c1 | 1.1 | -2.7 | 92 | 12 | 84 | 38*
CS(=O)(=O)c1ncc(Cl)c(C(=O)Nc2ccc(N3CCOCC3)cc2)n1 | 1 | 0.08 | 37 | 62* | x | 0.2*
Cc1ccc(S(=O)(=O)/N=S(/C)c2ccccc2)cc1 (centres undefined) | x | 1.1 | x | x | x | x
Cc1cc(/N=C/C=C2\N(C)c3ccccc3C2(C)C)n(CCC#N)n1 | 1.1 | 1.9 | 84 | -1 | 92 | 20*
O=S(=O)(c1ccc(S(=O)(=O)N2CCCC2)cc1)N1CCCCCC1 | 1.1 | 0.05 | 95 | 4 | 102 | 95
COC(=O)C1C(=O)c2c([nH]c(C(=O)OC3CCCC3)c2C)CC1C (centres undefined) | x | 0.4 | 90 | x | 90 | 70
Cc1ccc(C)c(NS(=O)(=O)c2cc(C(=O)NCCC3=CCCCC3)ccc2C)c1 | x | -1.6 | x | x | x | x
CCN(c1ccccc1)S(=O)(=O)c1ccc(F)cc1 | 1.2 | -0.01 | 106 | 6 | 93 | 97
O=C1C=C(Nc2ccc(Cl)cc2)CC(c2ccco2)C1 (centres undefined) | 1.1 | -0.21 | 79 | x | 88 | 26*
CCOc1ccc(C2=Nn3c(nnc3-c3ccc(OC)cc3)SC2)cc1 | 1.2 | -2.7 | 49 | 62* | 49* | 14*
Oc1ccccc1-c1cc(-c2cccc(F)c2)n[nH]1 | 1.7 | -0.97 | 40 | 9 | 83 | 53
Cc1cccc(NC(=O)CSc2nnc(-c3ccc(S(=O)(=O)N4CCCC4)cc3)o2)c1 | 0.9 | -0.04 | 85 | 0 | 96 | 93
CN(C)C(=O)CCN1CCOCC1 | 1.3 | -0.32 | 98 | x | 99 | 95
C=CCn1c(SCC(=O)NC(=O)NCc2ccco2)nc2sc(CC)cc2c1=O | 1.2 | -2.6 | 90 | -4 | 48* | 28*
Cc1[nH]n(-c2ccc([N+](=O)[O-])cc2)c(=O)c1C=NCCN1CCN(C(=O)c2ccc(Br)cc2)CC1 | 1.2 | 0.32 | 66 | x | 71 | 40*
CC1CCC(C(C)C)C2=C1C(C#N)(C#N)C(C#N)(C#N)C(c1ccccc1)N2 (centres undefined) | 1.2 | 0.56 | 28* | x | 32* | 0.0*
COc1ccc(Cc2nnc3n2N=C(c2cc4ccccc4o2)CS3)cc1OC | 1.2 | -0.82 | 82 | 4 | 94 | 35*
COc1ccc(C(=O)c2ccc(N(C)C)cc2)c2ccccc12 | 0.7 | -1 | 40 | x | 59 | 27*
O=C(CS(=O)c1ccc(C(F)(F)F)cc1[N+](=O)[O-])Oc1ccc(Cl)cc1 (centres undefined) | 1 | -0.83 | 58 | x | 88 | 21*
